The source made the active and inactive calls. The rule behind the calls is not given here.
Tests used:
[1] = AUC (0 to infinity) in Sprague-Dawley rat at 10 mg/kg, po administered as single dose; assay type: ADME, organism-based; set-up: dose 10 mg/kg, route oral, time infinity; details: in vivo
[2] = molecular target: Platelet-derived growth factor receptor beta (Homo sapiens) (UniProt P09619); experiment: Inhibition of recombinant PDGFRbeta (unknown origin) using poly (Glu, Tyr) 4:1 as substrate at 1000 nM incubated for 60 mins by ELISA relative to control
How it was run: (§1)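 Recombinant tyrosine kinases assayed on wells precoated with poly(Glu,Tyr)4:1 (20 µg/mL). ATP 10 µmol/L in HEPES pH 7.4 buffer with MgCl2, MnCl2, Na3VO4 and DTT; compound in 1% DMSO, 1% DMSO as control. Reaction 60 min at 37 °C. Phosphotyrosine detected with PY99 and HRP anti-mouse, o-phenylenediamine, A490. Inhibition % relative to control; two experiments.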

[3] = Selectivity ratio of IC50 for human SNU1 cells to IC50 for human MKN45 cells; assay type: ADME, cell-based; details: mkn-45
[4] = molecular target: Vascular endothelial growth factor receptor 2 (Homo sapiens) (UniProt P35968); experiment: Inhibition of recombinant KDR (unknown origin) using poly (Glu, Tyr) 4:1 as substrate at 1000 nM incubated for 60 mins by ELISA relative to control; how it was run: as §1
[5] = molecular target: Mast/stem cell growth factor receptor Kit (Homo sapiens) (UniProt P10721); experiment: Inhibition of recombinant c-Kit (unknown origin) using poly (Glu, Tyr) 4:1 as substrate at 1000 nM incubated for 60 mins by ELISA relative to control; how it was run: as §1
Sequence of Mast/stem cell growth factor receptor Kit (Homo sapiens) (P10721 whole entry): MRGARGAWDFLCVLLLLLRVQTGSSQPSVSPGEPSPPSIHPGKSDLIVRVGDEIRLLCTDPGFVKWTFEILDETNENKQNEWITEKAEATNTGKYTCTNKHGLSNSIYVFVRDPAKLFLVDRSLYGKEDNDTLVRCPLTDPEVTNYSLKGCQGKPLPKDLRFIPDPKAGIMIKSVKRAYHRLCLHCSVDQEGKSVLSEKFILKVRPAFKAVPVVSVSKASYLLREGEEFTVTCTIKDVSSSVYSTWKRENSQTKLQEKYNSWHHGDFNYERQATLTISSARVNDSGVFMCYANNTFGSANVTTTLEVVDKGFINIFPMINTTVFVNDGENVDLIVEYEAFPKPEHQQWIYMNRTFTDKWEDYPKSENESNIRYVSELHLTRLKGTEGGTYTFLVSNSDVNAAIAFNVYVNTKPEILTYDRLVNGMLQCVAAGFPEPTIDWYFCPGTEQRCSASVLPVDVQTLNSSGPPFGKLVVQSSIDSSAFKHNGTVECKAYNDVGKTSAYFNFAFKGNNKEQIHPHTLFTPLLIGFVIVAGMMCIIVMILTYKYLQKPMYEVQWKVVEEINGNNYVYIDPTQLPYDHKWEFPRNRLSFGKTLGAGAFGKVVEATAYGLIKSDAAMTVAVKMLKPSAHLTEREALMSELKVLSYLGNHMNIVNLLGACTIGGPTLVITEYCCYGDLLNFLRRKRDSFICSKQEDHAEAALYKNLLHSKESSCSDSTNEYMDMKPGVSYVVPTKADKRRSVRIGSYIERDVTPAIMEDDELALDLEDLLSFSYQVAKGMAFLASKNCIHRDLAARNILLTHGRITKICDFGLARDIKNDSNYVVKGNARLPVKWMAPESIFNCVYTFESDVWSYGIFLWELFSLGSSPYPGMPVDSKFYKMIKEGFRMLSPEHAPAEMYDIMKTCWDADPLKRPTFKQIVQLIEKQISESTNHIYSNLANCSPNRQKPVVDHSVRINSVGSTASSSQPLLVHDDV

[6] = molecular target: Proto-oncogene tyrosine-protein kinase Src (Homo sapiens) (UniProt P12931); experiment: Inhibition of recombinant c-Src (unknown origin) using poly (Glu, Tyr) 4:1 as substrate at 1000 nM incubated for 60 mins by ELISA relative to control; how it was run: as §1
Sequence of Proto-oncogene tyrosine-protein kinase Src (Homo sapiens) (P12931 2-536 limits assumed): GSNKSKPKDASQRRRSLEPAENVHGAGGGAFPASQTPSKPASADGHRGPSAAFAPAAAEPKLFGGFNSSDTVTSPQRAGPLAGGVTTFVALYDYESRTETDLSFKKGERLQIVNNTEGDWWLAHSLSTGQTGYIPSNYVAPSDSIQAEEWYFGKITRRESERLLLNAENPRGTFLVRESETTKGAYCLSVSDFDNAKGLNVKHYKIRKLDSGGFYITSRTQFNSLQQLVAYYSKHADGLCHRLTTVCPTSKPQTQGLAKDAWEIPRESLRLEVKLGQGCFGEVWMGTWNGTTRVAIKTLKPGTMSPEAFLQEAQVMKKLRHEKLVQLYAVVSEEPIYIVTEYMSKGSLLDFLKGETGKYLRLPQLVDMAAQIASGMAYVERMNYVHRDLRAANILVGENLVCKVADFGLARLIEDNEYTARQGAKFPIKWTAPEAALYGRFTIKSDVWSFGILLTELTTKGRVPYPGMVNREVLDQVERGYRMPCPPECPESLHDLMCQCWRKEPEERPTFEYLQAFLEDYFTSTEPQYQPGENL

[7] = molecular target: Ephrin type-A receptor 2 (Homo sapiens) (UniProt P29317); experiment: Inhibition of recombinant EPHA2 (unknown origin) using poly (Glu, Tyr) 4:1 as substrate at 1000 nM incubated for 60 mins by ELISA relative to control; how it was run: as §1
Sequence of Ephrin type-A receptor 2 (Homo sapiens) (P29317 whole entry): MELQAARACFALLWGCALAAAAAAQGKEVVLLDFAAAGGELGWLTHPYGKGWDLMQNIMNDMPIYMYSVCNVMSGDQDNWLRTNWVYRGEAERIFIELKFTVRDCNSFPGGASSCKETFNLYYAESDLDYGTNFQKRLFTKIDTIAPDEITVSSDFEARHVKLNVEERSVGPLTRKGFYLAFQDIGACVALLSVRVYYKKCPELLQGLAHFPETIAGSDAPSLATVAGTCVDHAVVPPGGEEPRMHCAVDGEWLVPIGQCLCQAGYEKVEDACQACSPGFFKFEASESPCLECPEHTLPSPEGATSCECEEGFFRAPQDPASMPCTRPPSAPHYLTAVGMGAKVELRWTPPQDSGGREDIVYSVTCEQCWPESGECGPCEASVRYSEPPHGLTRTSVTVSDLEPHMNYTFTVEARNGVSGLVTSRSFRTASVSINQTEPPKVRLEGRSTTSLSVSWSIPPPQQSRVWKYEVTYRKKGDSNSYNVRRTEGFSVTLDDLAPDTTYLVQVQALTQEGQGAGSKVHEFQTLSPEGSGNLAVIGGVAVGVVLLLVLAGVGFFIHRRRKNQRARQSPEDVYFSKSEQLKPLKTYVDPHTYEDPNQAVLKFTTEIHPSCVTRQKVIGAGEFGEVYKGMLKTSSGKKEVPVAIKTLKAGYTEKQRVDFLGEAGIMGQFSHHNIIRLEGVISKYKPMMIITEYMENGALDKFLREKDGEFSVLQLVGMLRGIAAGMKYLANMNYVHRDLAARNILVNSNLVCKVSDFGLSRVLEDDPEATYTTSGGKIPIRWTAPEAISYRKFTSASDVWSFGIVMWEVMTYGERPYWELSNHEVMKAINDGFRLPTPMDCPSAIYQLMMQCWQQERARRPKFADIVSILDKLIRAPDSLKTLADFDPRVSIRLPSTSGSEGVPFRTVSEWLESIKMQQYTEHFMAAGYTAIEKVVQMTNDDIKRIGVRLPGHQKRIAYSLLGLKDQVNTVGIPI

[8] = molecular target: T1, Hepatocyte growth factor receptor (Homo sapiens, UniProt P08581); experiment: Inhibition of c-Met phosphorylation at Tyrosine 1234 in human MKN45 cells at 10 nM after 1 hr by Western blot analysis; assay type: cell-based; details: MKN-45
T1 sequence (P08581 whole entry): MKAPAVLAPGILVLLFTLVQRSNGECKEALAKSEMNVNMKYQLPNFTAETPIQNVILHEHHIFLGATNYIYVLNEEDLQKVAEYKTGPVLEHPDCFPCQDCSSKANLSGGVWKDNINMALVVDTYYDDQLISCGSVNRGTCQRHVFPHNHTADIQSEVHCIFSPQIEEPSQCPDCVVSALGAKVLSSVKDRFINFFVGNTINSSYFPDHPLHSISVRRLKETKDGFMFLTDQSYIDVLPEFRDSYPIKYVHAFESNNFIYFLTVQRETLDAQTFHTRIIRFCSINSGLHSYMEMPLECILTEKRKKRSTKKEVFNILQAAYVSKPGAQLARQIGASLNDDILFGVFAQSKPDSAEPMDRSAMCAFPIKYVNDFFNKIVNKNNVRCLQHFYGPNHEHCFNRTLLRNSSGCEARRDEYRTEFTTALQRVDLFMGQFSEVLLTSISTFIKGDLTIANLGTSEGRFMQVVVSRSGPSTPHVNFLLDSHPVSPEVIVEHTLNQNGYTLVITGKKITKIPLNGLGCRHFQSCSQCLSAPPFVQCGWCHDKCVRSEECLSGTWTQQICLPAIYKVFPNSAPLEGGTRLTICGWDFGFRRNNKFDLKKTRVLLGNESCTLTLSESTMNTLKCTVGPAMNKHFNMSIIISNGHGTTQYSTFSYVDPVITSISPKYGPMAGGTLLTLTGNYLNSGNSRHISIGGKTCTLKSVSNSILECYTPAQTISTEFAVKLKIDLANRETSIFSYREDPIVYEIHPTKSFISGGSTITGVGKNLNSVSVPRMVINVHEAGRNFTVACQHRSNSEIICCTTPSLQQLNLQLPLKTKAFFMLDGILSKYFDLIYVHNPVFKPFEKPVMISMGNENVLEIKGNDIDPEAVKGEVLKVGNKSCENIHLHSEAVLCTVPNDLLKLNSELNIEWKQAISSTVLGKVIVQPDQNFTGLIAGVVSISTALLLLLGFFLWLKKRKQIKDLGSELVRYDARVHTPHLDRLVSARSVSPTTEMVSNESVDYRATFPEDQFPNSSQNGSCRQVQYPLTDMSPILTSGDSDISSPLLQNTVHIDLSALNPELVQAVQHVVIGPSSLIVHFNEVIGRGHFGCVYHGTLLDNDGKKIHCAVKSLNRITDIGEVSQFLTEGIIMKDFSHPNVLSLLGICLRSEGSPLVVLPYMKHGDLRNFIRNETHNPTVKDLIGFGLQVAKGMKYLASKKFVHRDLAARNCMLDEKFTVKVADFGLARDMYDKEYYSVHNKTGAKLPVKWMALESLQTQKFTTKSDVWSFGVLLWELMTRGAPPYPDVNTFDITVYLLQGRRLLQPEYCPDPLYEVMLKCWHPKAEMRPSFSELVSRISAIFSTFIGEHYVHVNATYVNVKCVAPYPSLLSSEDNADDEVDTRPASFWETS
How it was run: (§2)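 EBC-1 or MKN45 cells treated with compound 1 h at 37 °C without HGF, then lysed in 1× SDS sample buffer. Lysates run on 10% SDS-PAGE and transferred to nitrocellulose. Probed with antibodies to c-Met, phospho-c-Met, phospho-ERK1/2, phospho-AKT, AKT and GAPDH, then HRP secondary. ECL detection.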

[9] = molecular target: T1, Hepatocyte growth factor receptor; experiment: Inhibition of c-Met in human EBC1 cells assessed as reduction in AKT phosphorylation at Serine 473 at 10 nM after 1 hr by Western blot analysis; assay type: cell-based; how it was run: as §2
[10] = molecular target: T1, Hepatocyte growth factor receptor; experiment: Inhibition of c-Met in human EBC1 cells assessed as reduction in ERK phosphorylation at Threonine 202 at 10 nM after 1 hr by Western blot analysis; assay type: cell-based; how it was run: as §2
[11] = molecular target: T1, Hepatocyte growth factor receptor; experiment: Inhibition of c-Met in human MKN45 cells assessed as reduction in ERK phosphorylation at Tyrosine 204 at 10 nM after 1 hr by Western blot analysis; assay type: cell-based; details: MKN-45; how it was run: as §2
[12] = molecular target: T1, Hepatocyte growth factor receptor; experiment: Inhibition of c-Met in HGF stimulated human U87MG cells assessed as reduction in ERK phosphorylation at Tyrosine 204 at 10 nM after 1 hr by Western blot analysis; assay type: cell-based; details: U-87MG ATCC
How it was run: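 U87MG cells serum-starved 24 h, pretreated with compound 1 h at 37 °C, then stimulated with HGF (100 ng/mL) for 15 min. Lysed in 1× SDS sample buffer, resolved by 10% SDS-PAGE and blotted to nitrocellulose. Probed for phospho-c-Met, phospho-ERK1/2, phospho-AKT and totals, with GAPDH as loading control. ECL detection.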

[13] = molecular target: T1, Hepatocyte growth factor receptor; experiment: Inhibition of c-Met phosphorylation at Tyrosine 1235 in human MKN45 cells at 10 nM after 1 hr by Western blot analysis; assay type: cell-based; details: MKN-45; how it was run: as §2
[14] = Antiproliferative activity against human U87MG cells after 72 hrs by SRB or MTT assay; assay type: functional, cell-based, U-87MG ATCC; details: U-87 MG
How it was run: (§3)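 Cells seeded, exposed next day to a range of concentrations for 72 h. Growth read by sulforhodamine B or MTT. IC50 from four-parameter concentration-response fit. Each concentration tested at least in triplicate, with at least 2 experiments.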

SNU1 = experiment: Antiproliferative activity against human SNU1 cells after 72 hrs by SRB or MTT assay; assay type: functional, cell-based; details: SNU1, 72 h; how it was run: as §3
[15] = Antitumor activity against human MKN45 cells xenografted in athymic nude mouse assessed as tumor growth inhibition at 6.25 mg/kg, po bid for 21 days measured twice a week during compound dosing relative to control; assay type: functional; details: MKN-45, po, 504 h, read-out: TGI
How it was run: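 Nude mice bearing s.c. tumours. Cells were first grown s.c. to 700–800 mm³, then 1.5 mm³ fragments were transplanted s.c. into the right flank. Mice were randomised at 100–200 mm³ (n=6 treated, n=12 vehicle) and dosed orally twice daily for 21 days. Caliper measurement twice weekly; TV = length×width²/2. TGI taken on the final day versus vehicle; Student's t test.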

[16] = Selectivity ratio of IC50 for human 786-0 cells to IC50 for human MKN45 cells; assay type: ADME, cell-based; details: mkn-45
How it was run: (§4)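 Both IC50s in each ratio come from one proliferation assay. Cells were seeded and exposed the next day to a range of concentrations for 72 h, then read by SRB or MTT. IC50s were fitted by four-parameter concentration–response, with each concentration at least in triplicate and at least 2 experiments. BaF3/TPR-Met is murine pre-B BaF3 transfected with TPR-MET and puromycin-selected.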

[17] = Selectivity ratio of IC50 for human NCI-HCC827 cells to IC50 for human MKN45 cells; assay type: ADME, cell-based; details: mkn-45; how it was run: as §4
[18] = Selectivity ratio of IC50 for human NCI-H292 cells to IC50 for human EBC1 cells; assay type: ADME, cell-based; how it was run: as §4
[19] = Selectivity ratio of IC50 for human NCI-H292 cells to IC50 for human MKN45 cells; assay type: ADME, cell-based; how it was run: as §4
[20] = Selectivity ratio of IC50 for human NCI-H292 cells to IC50 for mouse BAF3 cells expressing TPR-MET; assay type: ADME, cell-based; how it was run: as §4
[21] = Selectivity ratio of IC50 for human NCI-H3122 cells to IC50 for human EBC1 cells; assay type: ADME, cell-based; how it was run: as §4
[22] = Selectivity ratio of IC50 for human NCI-H3122 cells to IC50 for human MKN45 cells; assay type: ADME, cell-based; details: mkn-45; how it was run: as §4
[23] = Selectivity ratio of IC50 for human NCI-H661 cells to IC50 for human EBC1 cells; assay type: ADME, cell-based; how it was run: as §4
[24] = Selectivity ratio of IC50 for human MDA-MB-231 cells to IC50 for human MKN45 cells; assay type: ADME, cell-based; details: mkn-45; how it was run: as §4
[25] = Selectivity ratio of IC50 for human MGC803 cells to IC50 for human EBC1 cells; assay type: ADME, cell-based; details: mgc-803; how it was run: as §4
[26] = Selectivity ratio of IC50 for human MGC803 cells to IC50 for mouse BAF3 cells expressing TPR-MET; assay type: ADME, cell-based; how it was run: as §4
[27] = molecular target: Tyrosine-protein kinase receptor UFO (Homo sapiens) (UniProt P30530); details: 1000 nM
Sequence of Tyrosine-protein kinase receptor UFO (Homo sapiens) (P30530 whole entry): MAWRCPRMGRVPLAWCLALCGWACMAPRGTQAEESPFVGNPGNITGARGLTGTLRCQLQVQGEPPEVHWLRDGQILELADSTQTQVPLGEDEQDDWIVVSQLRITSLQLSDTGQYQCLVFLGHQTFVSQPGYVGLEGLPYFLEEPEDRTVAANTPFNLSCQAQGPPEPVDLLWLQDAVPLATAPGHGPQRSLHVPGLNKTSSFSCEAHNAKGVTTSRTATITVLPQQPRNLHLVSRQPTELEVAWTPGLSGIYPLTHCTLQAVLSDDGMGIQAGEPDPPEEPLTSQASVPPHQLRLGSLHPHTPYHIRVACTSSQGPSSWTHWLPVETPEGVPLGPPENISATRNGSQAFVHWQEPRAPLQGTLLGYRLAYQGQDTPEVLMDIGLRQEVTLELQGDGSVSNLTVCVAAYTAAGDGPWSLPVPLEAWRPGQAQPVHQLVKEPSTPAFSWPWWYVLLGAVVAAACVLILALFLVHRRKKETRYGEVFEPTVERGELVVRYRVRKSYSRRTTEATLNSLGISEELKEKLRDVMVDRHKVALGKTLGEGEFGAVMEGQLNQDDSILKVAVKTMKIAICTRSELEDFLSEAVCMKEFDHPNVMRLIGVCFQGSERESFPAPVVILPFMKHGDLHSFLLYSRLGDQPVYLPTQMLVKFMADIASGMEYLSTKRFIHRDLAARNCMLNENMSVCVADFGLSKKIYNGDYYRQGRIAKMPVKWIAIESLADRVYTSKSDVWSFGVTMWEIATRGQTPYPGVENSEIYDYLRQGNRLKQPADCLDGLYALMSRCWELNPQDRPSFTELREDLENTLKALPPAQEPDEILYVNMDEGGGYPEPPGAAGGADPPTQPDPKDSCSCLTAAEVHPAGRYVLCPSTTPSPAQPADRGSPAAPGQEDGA

- AUC(0-inf) [1]: 2380 ng·h/mL
- inhibition [2]: 19.6%
- inhibition [4]: 15.3%
- inhibition [5]: 32.1%
- inhibition [6]: 13.7%
- inhibition [7]: 6.1%
- inhibition [8]: Active
- inhibition [9]: Active
- inhibition [10]: Active
- inhibition [11]: Active
- inhibition [12]: Active
- inhibition [13]: Active
- IC50 (SNU1): > 10 µM
- inhibition [27]: 36%
Compound: Fc1ccc(-c2cnc3nnc(C(F)(F)c4ccc5ncccc5c4)n3n2)cc1
- Ratio IC50 [3]: 10000
- IC50 [14]: > 10 µM
- inhibition in vivo at 6.25 mg/kg [15]: 46.8%
- Ratio IC50 [16]: 10000
- Ratio IC50 [17]: 10000
- Ratio IC50 [18]: 10000
- Ratio IC50 [19]: 10000
- Ratio IC50 [20]: 10000
- Ratio IC50 [21]: 10000
- Ratio IC50 [22]: 10000
- Ratio IC50 [23]: 10000
- Ratio IC50 [24]: > 10000
- Ratio IC50 [25]: > 10000
- Ratio IC50 [26]: > 10000

From ChEMBL document CHEMBL3797175, “Discovery of 6-(difluoro(6-(4-fluorophenyl)-[1,2,4]triazolo[4,3-b][1,2,4]triazin-3-yl)methyl)quinoline as a highly potent and selective c-Met inhibitor” (Eur J Med Chem, 2016)
